These results are taken from paper PMC11492202 (RSC Advances, 2024).

For test [1], the system named is Escherichia coli. Kind of test: Antibacterial disc diffusion assay. In kind it is cell-based. Particulars: 37 °C, 24 hours. Put shortly:
(§1)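 Organisms grown overnight in nutrient broth, adjusted to 0.5 McFarland turbidity and spread evenly on Mueller-Hinton agar with sterile cotton brushes. Sterile 4 mm paper discs were impregnated with test compound and placed on the inoculated plates. Rifampin served as the positive control and DMSO as the negative control. Plates were incubated at 37 °C for 24 h, and inhibition zones were measured in mm.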

The test system of test [2] is Bacillus subtilis. Kind of test: Antibacterial disc diffusion assay. It is filed as cell-based. Particulars: 37 °C, 24 hours. In outline:
as §1

Test [3] addresses α-amylase. Kind of test: In vitro α-amylase inhibition assay. It is filed as biochemical. Particulars: read-out: α-Amylase inhibition IC50 ± SEM; starch substrate, pH 6.9.
For test [4], the target named is Proteinase K (Parengyodontium album, UniProt P06873). Nature of the test: In vitro proteinase K inhibition assay. In kind it is biochemical, Tritirachium album Limber.
Chain of Proteinase K (P06873 106-384): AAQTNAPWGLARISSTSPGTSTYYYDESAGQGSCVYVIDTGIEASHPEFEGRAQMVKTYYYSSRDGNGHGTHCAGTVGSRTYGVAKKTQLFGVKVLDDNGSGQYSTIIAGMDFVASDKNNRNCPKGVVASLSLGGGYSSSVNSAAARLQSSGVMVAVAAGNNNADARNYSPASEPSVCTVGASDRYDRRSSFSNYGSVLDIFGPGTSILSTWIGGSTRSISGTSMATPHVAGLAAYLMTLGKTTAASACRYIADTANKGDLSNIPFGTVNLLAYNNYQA

With `O=C(NC(=S)Nc1nc(-c2ccccc2)cc(-c2ccc(Br)cc2)n1)c1ccccc1` [6a, N-((4-(4-Bromophenyl)-6-phenylpyrimidin-2-yl)carbamothioyl) benzamide], the “Antibacterial zone of inhibition” value came to 7 mm in test [1] and 8 mm in test [2]. The IC50 in test [3] is 1676 ± 14 nM.

With `COc1ccc(C(=O)NC(=S)Nc2nc(-c3ccccc3)cc(-c3ccc(Cl)cc3)n2)cc1OC` [6b, N-((4-(4-Chlorophenyl)-6-phenylpyrimidin-2-yl)carbamothioyl)-3,4-dimethoxybenzamide], the IC50 in test [4] was determined as 1810 ± 86 nM; in test [3], 1612 ± 4 nM. Further, the “Antibacterial zone of inhibition” value in test [1] turned out to be 6 mm; in test [2], 9 mm.

As to `Cc1ccc(-c2cc(-c3ccccc3)nc(NC(=S)NC(=O)c3ccccc3)n2)cc1` [6c, N-((4-Phenyl-6-(p-tolyl)pyrimidin-2-yl)carbamothioyl)benzamide], the half-inhibitory concentration (IC50) turned out to be 1830 ± 62 nM in test [4] and 1550 ± 24 nM in test [3]. For the same molecule, the entries for the “Antibacterial zone of inhibition” value in test [1] and in test [2] were 7 mm and 8 mm, respectively.

`Cc1ccc(-c2cc(-c3ccc(F)cc3)nc(NC(=S)NC(=O)c3ccccc3)n2)cc1` [6d, N-((4-(4-Fluorophenyl)-6-(p-tolyl)pyrimidin-2-yl)carbamothioyl)benzamide]: the “Antibacterial zone of inhibition” value in test [1] is recorded as 8 mm; in test [2] it was 9 mm. In test [3], the IC50 worked out at 1550 ± 23 nM.

As to `O=C(NC(=S)Nc1nc(-c2ccccc2)cc(-c2ccc(F)cc2)n1)c1ccccc1` [6e, N-((4-(4-Fluorophenyl)-6-phenylpyrimidin-2-yl)carbamothioyl)benzamide], the “Antibacterial zone of inhibition” value came to 6 mm in test [1] and 7 mm in test [2]. Further, the concentration for half-maximal inhibition (IC50) in test [3] was 1662 ± 10 nM.

In the case of `Cc1ccccc1C(=O)NC(=S)Nc1nc(-c2ccccc2)cc(-c2ccc(Cl)cc2)n1` [6f, N-((4-(4-Chlorophenyl)-6-phenylpyrimidin-2-yl)carbamothioyl)-2 methylbenzamide], the IC50 in test [4] stood at 1790 ± 80 nM; in test [3], 1664 ± 10 nM. Besides, the “Antibacterial zone of inhibition” value in test [1] is given as 7 mm; in test [2], 6 mm.

`O=C(NC(=S)Nc1nc(-c2ccccc2)cc(-c2ccc(Cl)cc2)n1)c1cccc2ccccc12` [6h, N-((4-(4-Chlorophenyl)-6-phenylpyrimidin-2-yl)carbamothioyl)-1-naphthamide]: the “Antibacterial zone of inhibition” value in test [1] is on record as 6 mm; in test [2], 8 mm. In addition, the IC50 in test [3] came to 1601 ± 8 nM.

In the case of `O=C(NC(=S)Nc1nc(-c2ccccc2)cc(-c2ccc(Cl)cc2)n1)C1CCCCC1` [6i, N-((4-(4-Chlorophenyl)-6-phenylpyrimidin-2-yl)carbamothioyl) cyclohexane carboxamide], the “Antibacterial zone of inhibition” value in test [1] is listed as 7 mm; in test [2], 11 mm. For the same molecule, the IC50 in test [3] was 1520 ± 34 nM.

Consider `Cc1ccc(C(=O)NC(=S)Nc2nc(-c3ccccc3)cc(-c3ccc(Cl)cc3)n2)cc1` [6j, N-((4-(4-Chlorophenyl)-6-phenylpyrimidin-2-yl)carbamothioyl)-4-methylbenzamide], for which the “Antibacterial zone of inhibition” value was 6 mm in test [1] and 7 mm in test [2]. Besides, the half-inhibitory concentration (IC50) in test [3] was 1480 ± 51 nM.

As to `CO[C@H]1/C=C/O[C@@]2(C)Oc3c(C)c(O)c4c(O)c(c(/C=N/N5CCN(C)CC5)c(O)c4c3C2=O)NC(=O)/C(C)=C\C=C\[C@H](C)[C@H](O)[C@@H](C)[C@@H](O)[C@@H](C)[C@H](OC(C)=O)[C@@H]1C` [Rifampin, reference compound], the entries for the “Antibacterial zone of inhibition” value in test [1] and in test [2] were 17 mm and 26 mm, respectively.
